Converted amounts (≈) assume the structure as drawn.

These results are taken from ChEMBL document CHEMBL1833887, “Synthesis and evaluation of 7-substituted 4-aminoquinoline analogues for antimalarial activity” (J Med Chem, 2011).

In series [1] the test system is Plasmodium falciparum. As to the kind of experiment: Ratio of EC50 for chloroquine-resistant Plasmodium falciparum K1 infected in human erythrocytes to EC50 for chloroquine-sensitive Plasmodium falciparum 3D7 infected in human erythrocytes. Type of series: functional.
For series [2], the system named is Plasmodium falciparum. As to the kind of experiment: Antimalarial activity against chloroquine-sensitive Plasmodium falciparum 3D7 infected in human erythrocytes assessed as reduction in parasitemia after 72 hrs by spectrophotometry. The conditions noted are these: 3D7, 72 h. It counts as functional, organism-based.
The test system of series [3] is Plasmodium falciparum. In words: Antimalarial activity against chloroquine-resistant Plasmodium falciparum K1 infected in human erythrocytes assessed as reduction in parasitemia after 72 hrs by spectrophotometry. Type of series: functional, organism-based. The conditions noted are these: K1, 72 h.
The nature of series [4]: Solubility of the compound at pH 7.4 after 18 hrs by UV spectroscopic analysis. Type of series: physicochemical. The following applies: buffer. The gist of the method: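 Kinetic solubility. A 10 mM stock is diluted 1:100 into PBS pH 7.4 and incubated 18 h at room temperature, then filtered; the filtrate is mixed 1:1 with 1-propanol. UV spectrum (250–500 nm) compared by AUC with a 1-propanol/PBS reference. Single experiment in triplicate.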

A short description of series [5]: Ratio of EC50 for human HepG2 cells to EC50 for Plasmodium falciparum 3D7 infected in human erythrocytes.
Series [6] is described as follows: Ratio of EC50 for human HepG2 cells to EC50 for Plasmodium falciparum K1 infected in human erythrocytes.
A short description of series [7]: Permeability of the compound at pH 7.4 after 30 mins by PAMPA. It counts as ADME. The conditions noted are these: read-out: permeability. The gist of the method: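 PAMPA at pH 7.4. A 10 mM DMSO stock is diluted into system solution buffer; its UV spectrum serves as reference. Membrane painted with GIT lipid, acceptor chamber holds acceptor solution buffer. Sandwich stirred for 30 min, aqueous boundary layer set to 40. Donor and acceptor UV spectra read at 250–500 nm. Permeability coefficient from the AUCs of reference, donor and acceptor. Single experiment in triplicate.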
A general note: The PAMPA barrier holds no transporters, so it reflects passive diffusion.

A short description of series [8]: Dissociation constant, pKa of the compound. It counts as physicochemical.
The test system of another series is HepG2. As to the kind of experiment: Cytotoxicity against human HepG2 cells assessed as intracellular ATP level after 72 hrs by Celltiter-Glo luminescent assay. It counts as cell-based. The following applies: HepG2, 72 h. (In general: In ATP-based viability assays light output follows the ATP content of the culture.)

For `COc1cccc(CNCCCNc2ccnc3cc(Oc4ccc(C(C)(C)C)cc4)ccc23)c1O`, the “Ratio EC50” value in the series with Plasmodium falciparum [1] turned out to be 4.6; in series [5], 28; in series [6] it was 6. In addition, the EC50 came out at 54 nM with Plasmodium falciparum [2], 249 nM in the series on Plasmodium falciparum [3] and 1500 nM in the series with HepG2. The solubility at 18 h in series [4] is 14.5 µM (≈ 7.04 µg/mL). Also, the Papp at 0.5 h in [7] stood at 317 ×10⁻⁶ cm/s. The compound further had a pKa in series [8] of 9.28.
Turning to `c1coc(CNCCCNc2ccnc3cc(-c4cccc5ccccc45)ccc23)c1`, the “Ratio EC50” value in the series with Plasmodium falciparum [1] is reported as 41.2; in series [5] it was 178.2; in series [6], 4.3. Besides, the EC50 with Plasmodium falciparum [2] is 31 nM; in the series on Plasmodium falciparum [3] it was 1300 nM; with HepG2, 5600 nM. The solubility at 18 h in series [4] was 32 µM (≈ 13 µg/mL). Also, in [7], the Papp at 0.5 h is 237 ×10⁻⁶ cm/s. For the same compound, the pKa in series [8] was found to be 9.47.
For the compound `COc1ccc(-c2ccc3c(NCCCNCc4cccc(OC)c4O)ccnc3c2)cc1`, the “Ratio EC50” value in the series on Plasmodium falciparum [1] was 6; in [5], 122.9; in series [6] it was 20.6. Moreover, the EC50 amounted to 13 nM in the series on Plasmodium falciparum [2], 78 nM in the series with Plasmodium falciparum [3] and 1600 nM in the series with HepG2. For the same compound, the solubility at 18 h in [4] came out at 32 µM (≈ 14.2 µg/mL). Moreover, the Papp at 0.5 h in series [7] is 237 ×10⁻⁶ cm/s. In addition, the pKa in [8] was found to be 9.47.
Take `FC(F)(F)c1cc(-c2ccc3c(NCCCNCc4ccc5c(c4)OCO5)ccnc3c2)cc(C(F)(F)F)c1`: the entries for the “Ratio EC50” value (with Plasmodium falciparum [1]; in series [5]; in [6]) were 2.1, 4.1 and 1.9, respectively. The EC50 turned out to be 284 nM with Plasmodium falciparum [2], 604 nM in the series with Plasmodium falciparum [3] and 1160 nM in the series with HepG2. This compound returned a solubility at 18 h in [4] of 32 µM (≈ 17.5 µg/mL). Also, in [7], the Papp at 0.5 h came out at 237 ×10⁻⁶ cm/s. The same compound had a pKa in [8] of 9.47.
Regarding `COc1cccc(CNCCCNc2ccnc3cc(Cc4ccc(F)cc4)ccc23)c1O`, the figures for the “Ratio EC50” value (in the series on Plasmodium falciparum [1]; in [5]; in series [6]) were 473.5, 316.6 and 0.7, respectively. The figures for the EC50 in the series with Plasmodium falciparum [2], with Plasmodium falciparum [3] and in the series with HepG2 were 15 nM, 7150 nM and 4780 nM, respectively. This compound also returned a solubility at 18 h in [4] of 4.2 µM (≈ 1.87 µg/mL). In addition, the Papp at 0.5 h in [7] was found to be 23 ×10⁻⁶ cm/s. Moreover, the pKa in series [8] came to 9.47.
For `Fc1ccc(Oc2ccc3c(NCCCNCc4ccc5c(c4)OCO5)ccnc3c2)cc1`, the results for the “Ratio EC50” value (in the series with Plasmodium falciparum [1]; in [5]; in series [6]) were 44.5, 1067 and 24, respectively. Moreover, the EC50 in the series on Plasmodium falciparum [2] worked out at 15 nM; in the series with Plasmodium falciparum [3], 667 nM; with HepG2, 16000 nM. This compound also yielded a solubility at 18 h in series [4] of 14.5 µM (≈ 6.46 µg/mL). Further, the Papp at 0.5 h in series [7] is 317 ×10⁻⁶ cm/s. For the same compound, the pKa in series [8] worked out at 9.28.
Turning to `COc1ccc(Oc2ccc3c(NCCCNCc4cc(F)ccc4OC)ccnc3c2)cc1`, the “Ratio EC50” value in the series on Plasmodium falciparum [1] came to 12.2; in series [5], 129; in [6], 11. Besides, the EC50 turned out to be 54 nM in the series on Plasmodium falciparum [2], 660 nM in the series on Plasmodium falciparum [3] and 7000 nM in the series with HepG2. In series [4], the solubility at 18 h is 14.5 µM (≈ 6.69 µg/mL). Moreover, the Papp at 0.5 h in [7] was found to be 317 ×10⁻⁶ cm/s. In series [8], this compound registered a pKa of 9.28.
For `FC(F)(F)c1ccc(-c2ccc3c(NCCCNCc4ccco4)ccnc3c2)cc1`, the results for the “Ratio EC50” value (in the series with Plasmodium falciparum [1]; in series [5]; in series [6]) were 11, 171 and 15.5, respectively. Besides, the EC50 in the series with Plasmodium falciparum [2] came out at 20 nM; in the series with Plasmodium falciparum [3], 223 nM; in the series with HepG2 it was 3470 nM. This compound also had a solubility at 18 h in [4] of 32 µM (≈ 13.6 µg/mL). The Papp at 0.5 h in series [7] came to 237 ×10⁻⁶ cm/s. In series [8], the pKa is 9.47.
As to `COc1ccc(F)cc1CNCCCNc1ccnc2cc(Cc3cccc(C(F)(F)F)c3)ccc12`, the results for the “Ratio EC50” value (in the series on Plasmodium falciparum [1]; in [5]; in [6]) were 8.1, 11 and 1.3, respectively. The EC50 came out at 40 nM in the series on Plasmodium falciparum [2], 323 nM with Plasmodium falciparum [3] and 440 nM in the series with HepG2. The same compound gave a solubility at 18 h in series [4] of 4.2 µM (≈ 2.09 µg/mL). The Papp at 0.5 h in [7] worked out at 23 ×10⁻⁶ cm/s. In addition, the pKa in [8] is 9.47.

As a reminder, the EC50 is the concentration at which the effect is half-maximal. By solubility is commonly meant how much of the substance goes into solution per volume. Low values mean little dissolved substance, high ones much dissolved substance. One may read the pKa as the pH at which an ionisable group is half protonated. High values mean a weaker acid or stronger base, low ones a stronger acid or weaker base.
